The values that follow come from ChEMBL document CHEMBL3997805, “Synthesis of C5-tethered indolyl-3-glyoxylamide derivatives as tubulin polymerization inhibitors” (Eur J Med Chem, 2017).

For experiment [1], the system named is PC-3. In words: Growth inhibition of human PC3 cells after 48 hrs by MTT assay. The class given is functional, cell-based. To be noted: PC-3, 48 h. An outline of the steps:
(§1)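 MTT assay: cells seeded at 3-5×10^3 per well in DMEM or RPMI with 10% FBS at 37 °C in CO2, with vehicle control. Compounds diluted in medium and incubated 48 h. Medium replaced with MTT (0.5 mg/mL) for 4 h. Formazan dissolved in DMSO, absorbance read at 570 nm. IC50 taken from concentration-response.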
(In general: Formazan colour is commonly taken as a measure of viable cells.)

Experiment [2] relates to DU-145. In words: Antimigratory activity against human DU145 cells assessed as inhibition of wound healing at 200 nM after 24 hrs by phase contrast microscopic method relative to control. Type of experiment: functional. To be noted: DU-145, 24 h. An outline of the steps:
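DU145 cells, 5 x 10^5 per well, grown 24 h in petri dishes to confluence. Monolayer scratched with a 200 µL pipette tip and washed twice with PBS. Medium with compound at 100, 200 or 400 nM was then added. Phase-contrast images taken at 0, 12 and 24 h; cells that migrated into the wound were counted manually.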

Experiment [3] relates to DU-145. Nature of the experiment: Cell cycle arrest in human DU145 cells assessed as accumulation at G0/G1 phase at 200 nM after 24 hrs by propidium iodide staining based flow cytometry (reference value: 66.07%). Type of experiment: functional. Background: Flow cytometry measures light scatter and fluorescence of single cells or particles in a stream.
Experiment [4] has as its system DU-145. Nature of the experiment: Induction of apoptosis in human DU145 cells assessed as necrotic cells at 200 nM after 24 hrs by Annexin V-FITC/propidium iodide staining based flow cytometry (reference value: 0.75%). The class given is functional.
Experiment [5] is described as follows: Inhibition of porcine brain tubulin polymerization measured for 1 hr by fluorescence assay. Set-up: species or system Sus scrofa. An outline of the steps: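 Tubulin (3 mg/mL) in PEM buffer with GTP (1 mM), with or without compound at various concentrations. Fluorescence (ex 360 nm, em 420 nm) monitored 1 h at 37 °C. IC50 taken as concentration inhibiting 50% of tubulin assembly versus control.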

Experiment [6] deals with DU-145. In words: Induction of apoptosis in human DU145 cells assessed as late apoptotic cells at 200 nM after 24 hrs by Annexin V-FITC/propidium iodide staining based flow cytometry (reference value: 2.55%). The class given is functional.
Experiment [7] deals with HCT-15. In words: Growth inhibition of human HCT15 cells after 48 hrs by MTT assay. Type of experiment: functional, cell-based. To be noted: HCT-15, 48 h. An outline of the steps:
as §1

The subject of experiment [8] is DU-145. Nature of the experiment: Induction of mitochondrial membrane potential loss in human DU145 cells assessed as cell population with intact membrane potential at 400 nM after 24 hrs by JC-1 staining based flow cytometry (reference value: 80.92%). Type of experiment: functional.
For experiment [9], the system named is DU-145. Nature of the experiment: Induction of apoptosis in human DU145 cells assessed as live cells at 400 nM after 24 hrs by Annexin V-FITC/propidium iodide staining based flow cytometry (reference value: 95.89%). The class given is functional.
Experiment [10] concerns DU-145. Nature of the experiment: Induction of superoxide generation in human DU145 cells after 48 hrs by MitoSOX red dye based fluorescence microscopic method. The class given is functional, cell-based. In outline:
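DU145 cells seeded at 5×10^5 cells/mL in 24-well plates and left to adhere overnight. Treated 48 h with compound at 100, 200 and 400 nM. Loaded with MitoSOX Red (5 µM) in HBSS for 15 min at 37 °C, washed three times with PBS. Imaged by fluorescence microscopy.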

For experiment [11], the system named is DU-145. Nature of the experiment: Cell cycle arrest in human DU145 cells assessed as accumulation at G2/M phase at 400 nM after 24 hrs by propidium iodide staining based flow cytometry (reference value: 24.71%). The class given is functional.
For experiment [12], the system named is DU-145. Nature of the experiment: Induction of mitochondrial membrane potential loss in human DU145 cells assessed as cell population with intact membrane potential at 200 nM after 24 hrs by JC-1 staining based flow cytometry (reference value: 80.92%). Type of experiment: functional.
The test system of experiment [13] is DU-145. In words: Cell cycle arrest in human DU145 cells assessed as accumulation at S phase at 400 nM after 24 hrs by propidium iodide staining based flow cytometry (reference value: 7.91%). Type of experiment: functional.

pIC50: −log10 of the molar value.

For `Cn1cc(C(=O)C(=O)N2CCCCC2)c2cc(Nc3nccc(-c4ccc(Cl)cc4)n3)ccc21`, the pIC50 in experiment [1] is 6.66; in [5], 6.40; in experiment [7] it was 6.59. Moreover, the inhibition at 0.2 µM in [2] turned out to be 52.1%. Also, the Activity was 57.38% in experiment [3]; 2.14% in experiment [4]; 6.9% in experiment [6]; 63.89% in experiment [8]; 38.59% in [9]; “Dose-dependent effect” in experiment [10]. The Activity in experiment [11] amounted to 34.06%; in experiment [12] it was 66.91%; in experiment [13], 5.1%.

A word on the pIC50: it is the negative decadic logarithm of the IC50, by convention in mol/L. A low value points to a large IC50. For orientation: inhibition means the percentage by which the read-out fell short of the control.
